Source: PubChem BioAssay (SRMLSC)
The entries come from a sample that favours hits as a whole.
PTEN del growth – growth suppression of PTEN-null HCT116, primary screen, cell-based, CellTiter-Glo | HCT116 PTEN-null viability, 60 h; hits give low values | viability, % at 10 µM | 1.2% of 140,000 active;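 active means viability at or below a set limit, 4 SD under the median of all tested compounds, cut at about 3.7% in these data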;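 further: PTEN knockout HCT116 line with beta catenin targeted HCT116 as companion control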
HUVEC prolif 384 – inhibitors of HUVEC proliferation, primary screen, cell-based, 384-well. CellTiter-Glo luminescence, 72 h; hits give low values. viability, % at 10 µM (by protocol). 1.1% of 86,000 active. AID 648, 2007;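 active means viability at or below 30%; inactive means viability above 30%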;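 further: 100% = median luminescence of DMSO-only cell control wells on each plate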
Fibroblast inh – antiproliferative effect on LL 47 fibroblasts – human, LL 47 cells, CellTiter-Glo luminescence, primary screen; LL 47 human lung fibroblast viability, ATP luminescence; hits give low values; viability, % at 10 µM; 1.1% of 85,000 active; AID 719, 2007;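 active means viability at or below 50% in the single dose screen; inactive means viability above 50%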;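 further: compound exposure lasted 72 h before the ATP readout; 100% = median luminescence of untreated cell-only wells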
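Assay system: human lung fibroblast line LL 47, low passage. Input: 1,150 fibroblasts seeded per well. Times: overnight cell rest, 72 h compound treatment at 37 °C. Evaluation: % viability of median cell-only signal. Technique: luminescent ATP detection, CellTiter-Glo. Control set: cell-only wells, no compound.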
H69AR inhibit – proliferation blockers of H69AR lung cancer cells, primary screen, cell-based, human, 86K library | AID 598, 2007 | H69AR lung tumor viability, ATP luminescence, 72 h; hits give low values | viability, % at 10 µM | 6% of 85,000 active;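 active means viability at or below 40%; inactive means viability above 40%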;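 further: multidrug resistant small cell line overexpressing MRP-1 efflux transporter; 100% = mean luminescence of untreated control wells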
bCat KO growth – primary screen for growth suppressors in beta-catenin knockout HCT116 cells (colon tumor, human). HCT116 beta-catenin knockout viability, CellTiter-Glo, 60 h; hits give low values. viability, % at 10 µM. 1.5% of 140,000 active. AID 818, 2007;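 active means viability at or under a set limit, the compound median less 4 SD, cut at about 6% in these data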;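 further: 0% = Hyamine 1622 control at 20 µM and 100% = untreated cell control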
* hit, by the source's call; . = no result given.

SMILES	PTEN del growth	HUVEC prolif 384	Fibroblast inh	H69AR inhibit	bCat KO growth
N#CC(C#N)C(c1ccsc1)c1c(-c2ccccc2)[nH][nH]c1=O (centres undefined)	100	99	95	94	94
O=[N+]([O-])c1ccc(Sc2cccc3cccnc23)c([N+](=O)[O-])c1	2.2*	50	4.2*	1.6*	1.6*
COc1ccc(S(=O)(=O)N(C(C)=O)c2ccc(OC(C)=O)c3ccccc23)cc1[N+](=O)[O-]	2.8*	.	.	.	2.0*
CC(=O)c1ccc(NC(=O)COC(=O)CCC(=O)c2cccs2)cc1	102	.	.	.	98
O=c1cc(Nc2ccc3c(c2)OCCO3)[nH]c(=O)n1-c1ccc(Br)cc1	46	83	95	37*	28
CCN(CC)CCn1c(=S)[nH]c2ccc(Cl)cc2c1=O	89	98	102	90	83
Cc1ccccc1NC(=O)c1c(O)c2cccc3c2n(c1=O)CC3	.	104	98	66	.
COc1cccc2cc(C(=O)N3CCN(C/C=C/c4ccccc4)CC3)c(=O)oc12	93	103	95	77	89
CN1CC=C2C(C#N)=C(N)C(C#N)(C#N)C(c3cccc(Cl)c3Cl)C2C1 (centres undefined)	89	71	78	15*	84
CCc1nc(SCc2nc3ccccc3[nH]2)c2oc3ccccc3c2n1	48	79	90	40*	69
CCCCCn1c(SCCc2ccccc2)nc2c1c(=O)[nH]c(=O)n2C	92	47	91	67	87
O=C(CCC1CCCC1)c1c(O)c2ccccc2oc1=O	88	1.8*	91	81	84
COc1cc(OC)cc(-c2nc3cc(C)ccc3o2)c1	66	65	70	31*	72
Cc1cc(C(=O)Nc2sc3c(c2C#N)CCCC3)no1	71	80	96	27*	59
CCC(c1nnnn1C1CCCCC1)N1CCN(C2CCCC2)CC1 (centres undefined)	80	93	96	93	68
CCOC(=O)c1ccc(N=c2sc(C(=O)OC)cc(=O)n2C2CC2)cc1	66	49	94	34*	70
CCN(CC)S(=O)(=O)c1ccc2c(c1)nc(CCC(=O)Nc1cccc(C(F)(F)F)c1)n2CC	70	70	91	14*	72
Cc1cc(S(=O)(=O)Nc2cc(C)c(O)c(C)c2)c(C)s1	2.1*	88	91	89	1.9*
c1ccc(-c2nc(NCC3CCCO3)c3ccccc3n2)nc1 (centres undefined)	6	.	.	.	6.0*
Cc1cccc(OCC(=O)N2CCC(c3ccccc3)C2)c1 (centres undefined)	94	105	107	95	94
Cc1cc2c(c(=O)n1Cc1cccnc1)C(Cc1ccccc1)C(C#N)=C(N)O2 (centres undefined)	106	87	100	86	99
CC(=O)O[C@]1(C(C)=O)CC[C@H]2[C@@H]3C[C@H](C)C4=CC(=O)CC[C@]4(C)[C@H]3CC[C@@]21C	74	102	91	5.1*	72
COc1ccc(CS(=O)(=O)/C(Cl)=C(/Cl)C(=O)Nc2ccc(OC)nc2)cc1	4	2.6*	4.8*	0.0*	6
COc1cccc(C(=O)/C=C/c2ccc(N3CCCCC3)c([N+](=O)[O-])c2)c1	2.9*	.	.	.	3.1*
Cc1cn2c(-c3ccc(Cl)cc3)nnc2s1	94	102	95	99	81
SMILES	PTEN del growth	HUVEC prolif 384	Fibroblast inh	H69AR inhibit	bCat KO growth
COc1nc(Nc2nc3ccccc3c(=O)[nH]2)nc2ccc(C)cc12	.	2.6*	6.7*	14*	.
CCc1ccc(/C=C\C(=O)N2CCc3ccccc3C2)cc1	98	.	.	.	102
CN1C2C=C3C(C#N)=C(N)C(C#N)(C#N)[C@@H](c4cccs4)C3C1CC2 (some centres undefined)	93	94	90	75	94
COc1ccc(OC)c(/C=C/C(=O)c2ccc(Cl)cc2)c1	3.1*	.	.	.	2.9*
Cc1nnsc1C(=O)Nc1ccccc1Cl	105	92	.	102	94
Cc1ccc(/C=N\NC(=O)c2cc([N+](=O)[O-])cc([N+](=O)[O-])c2)o1	88	.	.	.	92
O=C(Nc1ccc(Cl)cc1)N1CCCN(Cc2ccc(F)cc2)C1	0.7*	66	29*	39*	0.6*
Cc1ccc(S(=O)(=O)c2nnn3c2nc(N2CCCCC2)c2ccccc23)cc1	88	.	.	.	92
Cc1cc(S(=O)(=O)Nc2ccc3ccccc3c2)c(C)s1	23	55	72	12*	14
CCCC1OC23CCCCC2C(C#N)(C(=N)O3)C1(C#N)C#N (centres undefined)	101	83	74	22*	106
Cn1c(CNC(=O)c2ccc(Cl)cc2)nnc1SCC(=O)Nc1sc2c(c1C#N)CCCC2	56	73	94	89	88
CCc1ccc(CNc2ccc(N3CCN(C(C)=O)CC3)cc2)cc1	71	91	96	93	66
COc1cc(C2=NOC(C(=O)NCc3ccc(F)cc3)C2)cc(OC)c1OC (centres undefined)	12	.	.	.	15
CSc1ccc(/C=N/NC(=O)CN2CCN(Cc3ccccc3)CC2)cc1	96	.	.	.	91
COc1ccc2[nH]c(C)c(CCN(Cc3cccs3)C(=S)Nc3ccc(F)cc3)c2c1	63	88	100	37*	62
Cc1ccc(C2CC(c3cccc(Cl)c3)n3nc(N)nc3N2)cc1 (centres undefined)	97	101	92	79	98
CCOc1ccc(NC(=NCc2ccc3c(c2)OCO3)SC2CC(=O)N(c3ccc(OCC)cc3)C2=O)cc1 (centres undefined)	8	26*	43*	101	2.2*
COc1ccc(OC)c(Nc2cc(C)nc3nc(C)nn23)c1	56	75	82	22*	59
COc1ccc(-c2cc(C(=O)OCC(=O)Nc3cc(C)on3)c3ccccc3n2)cc1OC	92	.	.	.	81
O=c1c2c3nc4ccccc4nc3n(-c3cccc(F)c3)c2ncn1Cc1ccc2c(c1)OCO2	.	73	66	18*	.
Cc1c(C#N)c2ccccc2n1CC(=O)NCCc1c[nH]c2ccccc12	70	74	77	37*	73
COCc1cc(C)nc(Nc2ccccc2C)c1C#N	97	91	84	98	92
Cc1ccc([N+](=O)[O-])cc1-c1[nH]c(-c2ccc(O)c(O)c2)nc1-c1ccccc1	28	52	80	10*	35
COC(=O)c1c(NC(=O)CC2Nc3ccccc3NC2=O)sc(C)c1C (centres undefined)	1.9*	.	.	.	1.6*
C(=N\N1CCN(C2c3ccccc3-c3ccccc32)CC1)/c1ccncc1	66	.	.	.	71
COc1ccc(N2C(=O)CC(Sc3ncn[nH]3)C2=O)c(OC)c1 (centres undefined)	105	89	87	1.6*	94
O=C(OCC#CCSc1nnc(-c2ccccc2)o1)c1cccs1	81	87	97	87	90
